What is called pIC50 is the IC50 on a negative log10 scale, so that one unit is a factor of ten.

This is an account of results in ChEMBL document CHEMBL4823270, “A first-in-class anticancer dual HDAC2/FAK inhibitors bearing hydroxamates/benzamides capped by pyridinyl-1,2,4-triazoles” (Eur J Med Chem, 2021).

Assay [1] has as its system A498. The assay is described as follows: Growth inhibition of human A498 cells at 10 uM incubated for 24 hrs by MTT assay relative to control. Format: functional. To be noted: read-out: GI. The procedure, abridged: (§1)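 Cells seeded at 1 × 10^4 per well, cultured overnight, then exposed to 10 μM compound or DMSO (negative control) for 24 h. After a PBS wash, MTT (2 mg/ml) was added for 4 h at 37°C and formazan dissolved in DMSO. OD read at 570 nm. Growth inhibition = 1 − (OD treated/OD control); at least three independent experiments.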
On the technique in general: Tetrazolium assays rely on reduction of a dye to a coloured formazan, in cell work by metabolically active cells.

In assay [2] the target is T1, Histone deacetylase 2 (Homo sapiens, UniProt Q92769). The assay is described as follows: Inhibition of HDAC2 in human A498 cells assessed as reduction in HDAC2 expression pretreated for 12 weeks followed by treatment for last 24 hrs by Western blot analysis. Format: cell-based. To be noted: time 85.0 day. A general note: Immunoblotting shows a protein as a band on a membrane.

In a further assay the test system is KG-1. In words: Growth inhibition of human KG-1 cells at 10 uM incubated for 24 hrs by MTT assay relative to control. The assay is classed as functional. To be noted: KG-1, 24 h. The procedure, abridged: as §1
The target of assay [3] is T2, Focal adhesion kinase 1 (Homo sapiens, UniProt Q05397). The assay is described as follows: Inhibition of FAK in human CAKI-1 cells assessed as reduction in FAK phosphorylation by Western blot analysis. Format: cell-based. The procedure, abridged:
(§2)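 40 μg protein (Bradford) resolved by SDS-PAGE, transferred to PVDF, blocked 1 h in milk or BSA. Primary antibody overnight, HRP secondary 1 h, ECL detection; β-actin as loading control.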
Target sequence in this assay (Q05397 2-1052 limits assumed): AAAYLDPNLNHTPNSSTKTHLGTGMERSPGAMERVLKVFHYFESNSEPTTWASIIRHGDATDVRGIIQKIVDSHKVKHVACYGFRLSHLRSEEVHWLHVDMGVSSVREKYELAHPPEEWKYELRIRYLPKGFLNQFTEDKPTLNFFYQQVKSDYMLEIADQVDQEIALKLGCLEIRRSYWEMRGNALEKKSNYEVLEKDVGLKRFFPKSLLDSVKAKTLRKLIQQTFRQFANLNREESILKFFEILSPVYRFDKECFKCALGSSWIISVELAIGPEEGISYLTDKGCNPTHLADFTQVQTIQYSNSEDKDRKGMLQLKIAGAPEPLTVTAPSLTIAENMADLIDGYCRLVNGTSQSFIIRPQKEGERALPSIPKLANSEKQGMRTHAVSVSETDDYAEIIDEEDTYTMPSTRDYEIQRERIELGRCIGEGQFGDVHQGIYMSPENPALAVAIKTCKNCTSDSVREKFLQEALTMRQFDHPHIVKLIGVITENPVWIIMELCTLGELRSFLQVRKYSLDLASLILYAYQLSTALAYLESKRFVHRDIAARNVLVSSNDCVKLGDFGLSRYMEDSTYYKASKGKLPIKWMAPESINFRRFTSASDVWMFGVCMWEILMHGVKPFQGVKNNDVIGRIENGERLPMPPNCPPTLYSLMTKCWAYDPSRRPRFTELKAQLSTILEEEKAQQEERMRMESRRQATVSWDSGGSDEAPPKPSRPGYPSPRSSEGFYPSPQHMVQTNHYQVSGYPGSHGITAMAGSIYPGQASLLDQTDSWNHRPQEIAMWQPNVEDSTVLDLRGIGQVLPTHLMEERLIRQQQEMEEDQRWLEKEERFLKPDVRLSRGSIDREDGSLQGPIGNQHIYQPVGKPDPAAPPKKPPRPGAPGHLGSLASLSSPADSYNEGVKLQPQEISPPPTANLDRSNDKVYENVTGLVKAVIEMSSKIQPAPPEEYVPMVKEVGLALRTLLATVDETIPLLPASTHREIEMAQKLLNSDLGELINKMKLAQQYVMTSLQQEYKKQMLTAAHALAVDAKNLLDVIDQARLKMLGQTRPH

Assay [4] addresses T2, Focal adhesion kinase 1. The assay is described as follows: Inhibition of FAK in human A498 cells assessed as reduction in FAK phosphorylation by Western blot analysis. Format: cell-based. In a few lines:
as §2
Target sequence in this assay (Q05397 2-1052 limits assumed): as above

Assay [5] concerns A498. In words: Induction of apoptosis in human A498 cells at 0.75 to 1.5 uM measured after 24 hrs by Annexin-V/propidium iodide staining based flow cytometry relative to control. The assay is classed as functional. To be noted: dose 0.75-1.5 µM. In a few lines:
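Cells in supplemented medium with 10% FBS at 37 °C, 5% CO2, exposed to 0.75 or 1.5 μM compound, or DMSO as negative control, for 24 h. Apoptosis assessed by annexin V/PI staining per kit instructions, then flow cytometry; apoptotic cell percentage quantified against control.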
Background: A flow cytometer gives signals particle by particle.

Assay [6] has as its target T2, Focal adhesion kinase 1. In words: Inhibition of FAK (unknown origin) by FRET-based Z'-Lyte assay. In a few lines:
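Recombinant FAK kinase activity measured with the FRET-based Z'-LYTE format; the same platform was used for a kinase panel (FAK, FLT, FRK, IGF-1R, BTK). IC50 values determined.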
Target sequence in this assay (Q05397 whole entry): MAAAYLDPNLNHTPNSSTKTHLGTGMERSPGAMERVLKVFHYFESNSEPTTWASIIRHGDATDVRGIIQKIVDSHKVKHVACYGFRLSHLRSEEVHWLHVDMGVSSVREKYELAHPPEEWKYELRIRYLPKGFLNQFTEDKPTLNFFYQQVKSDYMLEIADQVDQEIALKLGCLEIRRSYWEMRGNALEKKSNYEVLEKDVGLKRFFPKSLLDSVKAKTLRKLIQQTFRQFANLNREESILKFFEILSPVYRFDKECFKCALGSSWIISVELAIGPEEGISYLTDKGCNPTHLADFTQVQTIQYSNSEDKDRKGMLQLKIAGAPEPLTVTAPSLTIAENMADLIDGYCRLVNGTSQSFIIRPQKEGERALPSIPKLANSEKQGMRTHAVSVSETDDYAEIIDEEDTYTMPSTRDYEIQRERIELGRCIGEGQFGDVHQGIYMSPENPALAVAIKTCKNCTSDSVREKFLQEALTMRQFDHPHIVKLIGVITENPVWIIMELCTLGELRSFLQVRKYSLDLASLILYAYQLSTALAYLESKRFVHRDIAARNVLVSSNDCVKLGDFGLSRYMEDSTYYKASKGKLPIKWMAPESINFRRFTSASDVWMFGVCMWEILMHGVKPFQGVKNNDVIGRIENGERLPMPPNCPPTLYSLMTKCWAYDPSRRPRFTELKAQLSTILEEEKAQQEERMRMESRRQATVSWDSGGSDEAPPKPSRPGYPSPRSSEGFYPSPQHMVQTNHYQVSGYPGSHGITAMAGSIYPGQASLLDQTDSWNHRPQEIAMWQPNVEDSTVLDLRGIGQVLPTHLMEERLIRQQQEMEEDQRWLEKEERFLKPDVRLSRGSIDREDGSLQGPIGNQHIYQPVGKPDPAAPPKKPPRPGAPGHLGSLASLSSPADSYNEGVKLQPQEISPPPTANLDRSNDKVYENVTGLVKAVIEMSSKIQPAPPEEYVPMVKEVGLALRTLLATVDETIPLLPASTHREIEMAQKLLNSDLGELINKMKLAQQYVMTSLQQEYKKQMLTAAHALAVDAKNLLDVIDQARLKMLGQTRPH

Another assay relates to CAKI-1. In words: Induction of cell cycle arrest in human CAKI-1 cells assessed as decrease in cell population at G1 phase at 1.5 uM incubated for 24 hrs by propidium iodide based flow cytometry analysis. The assay is classed as functional. The procedure, abridged:
(§3)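 Cells at 1 × 10^5/mL treated with 0.75 or 1.5 μM compound or DMSO (negative control) for 24 h, harvested and washed in PBS. Fixed by dropwise ice-cold 80% ethanol with vortexing, held overnight, washed twice, PI-stained 20 min in the dark. Phase distribution read by flow cytometry.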

Assay [7] deals with Signal transducer and activator of transcription 3 (Homo sapiens) (UniProt P40763). In words: Inhibition of STAT3 activation in human A498 cells measured after 24 hrs by Western blot analysis. Format: cell-based.
Assay [8] has as its target T1, Histone deacetylase 2. The assay is described as follows: Inhibition of HDAC2 in human A498 cells assessed as reduction in HDAC2 expression by Western blot analysis. Format: cell-based. The procedure, abridged:
as §2

The target in the next assay is Histone deacetylase 3 (Homo sapiens, UniProt O15379). The assay is described as follows: Inhibition of human full-length recombinant HDAC3 preincubated for 5 mins followed by HDAC substrate addition and further incubated for 45 mins by fluorescence microplate reader assay.
The subject of assay [9] is A498. In words: Induction of apoptosis in human A498 cells assessed as activation of caspase-3 measured after 24 hrs by ELISA relative to control. Format: functional. In a few lines: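 A-498 lysates were assayed for active caspase-3 protein by ELISA. Samples or standards were incubated 2 h at room temperature, then caspase-3 (active) detection antibody for 1 h, anti-rabbit IgG-HRP for 30 min, and chromogen for 30 min. After the stop solution, the plate was read and values were taken from a fitted standard curve in pg/ml versus a negative control.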

For assay [10], the target named is T3, Protein deacetylase HDAC6 (Homo sapiens, UniProt Q9UBN7).
T3 sequence (Q9UBN7 whole entry): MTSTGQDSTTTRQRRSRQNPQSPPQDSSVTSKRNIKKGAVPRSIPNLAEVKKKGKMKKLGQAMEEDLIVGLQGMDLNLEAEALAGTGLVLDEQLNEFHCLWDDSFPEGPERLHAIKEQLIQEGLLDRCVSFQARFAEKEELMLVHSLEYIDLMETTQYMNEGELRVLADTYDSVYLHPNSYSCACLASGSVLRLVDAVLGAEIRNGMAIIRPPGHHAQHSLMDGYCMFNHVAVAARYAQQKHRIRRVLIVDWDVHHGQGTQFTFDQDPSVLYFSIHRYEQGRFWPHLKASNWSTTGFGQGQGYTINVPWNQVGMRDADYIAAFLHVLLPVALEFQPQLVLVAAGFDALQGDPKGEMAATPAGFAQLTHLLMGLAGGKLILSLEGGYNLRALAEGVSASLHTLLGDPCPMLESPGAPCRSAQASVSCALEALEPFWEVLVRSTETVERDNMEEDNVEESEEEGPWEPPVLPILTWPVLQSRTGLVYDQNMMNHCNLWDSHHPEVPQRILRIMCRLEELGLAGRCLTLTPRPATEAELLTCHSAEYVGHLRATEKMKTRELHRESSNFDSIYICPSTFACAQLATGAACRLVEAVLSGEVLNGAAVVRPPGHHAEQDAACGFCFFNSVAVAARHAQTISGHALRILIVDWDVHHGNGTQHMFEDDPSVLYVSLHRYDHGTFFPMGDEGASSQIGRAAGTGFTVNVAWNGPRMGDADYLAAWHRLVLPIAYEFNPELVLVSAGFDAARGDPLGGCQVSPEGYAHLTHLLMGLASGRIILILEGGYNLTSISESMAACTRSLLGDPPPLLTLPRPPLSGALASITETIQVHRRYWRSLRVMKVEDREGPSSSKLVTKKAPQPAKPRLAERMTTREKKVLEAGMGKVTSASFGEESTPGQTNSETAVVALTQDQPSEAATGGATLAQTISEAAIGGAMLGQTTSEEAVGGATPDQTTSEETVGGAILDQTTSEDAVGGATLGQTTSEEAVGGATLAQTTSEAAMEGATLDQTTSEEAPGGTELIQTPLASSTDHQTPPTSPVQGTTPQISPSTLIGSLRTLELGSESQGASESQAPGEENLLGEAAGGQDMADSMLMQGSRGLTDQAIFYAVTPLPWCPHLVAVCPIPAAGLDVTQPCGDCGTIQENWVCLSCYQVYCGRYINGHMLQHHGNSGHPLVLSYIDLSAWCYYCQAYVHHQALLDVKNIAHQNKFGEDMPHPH
The assay is described as follows: Inhibition of human full-length recombinant HDAC6 preincubated for 5 mins followed by HDAC substrate addition and further incubated for 45 mins by fluorescence microplate reader assay.

Assay [11] relates to A498. In words: Antiproliferative activity against human A498 cells assessed as cell growth inhibition incubated for 24 hrs by MTT assay. Format: functional, cell-based. To be noted: A498, 24 h.
Assay [12] concerns A498. The assay is described as follows: Induction of apoptosis in human A498 cells assessed as activation of caspase-9 measured after 24 hrs by ELISA relative to control. The assay is classed as functional.
Assay [13] deals with A498. In words: Induction of cell cycle arrest in human A498 cells assessed as decrease in cell population at G1 phase at 1.5 uM incubated for 24 hrs by propidium iodide based flow cytometry analysis. Format: functional. The procedure, abridged:
as §3

pIC50: −log10 of the molar value. Active and inactive are the calls of the source. The calls are words filed in the database; no cut-off is given here.

T1 sequence (Q92769 whole entry): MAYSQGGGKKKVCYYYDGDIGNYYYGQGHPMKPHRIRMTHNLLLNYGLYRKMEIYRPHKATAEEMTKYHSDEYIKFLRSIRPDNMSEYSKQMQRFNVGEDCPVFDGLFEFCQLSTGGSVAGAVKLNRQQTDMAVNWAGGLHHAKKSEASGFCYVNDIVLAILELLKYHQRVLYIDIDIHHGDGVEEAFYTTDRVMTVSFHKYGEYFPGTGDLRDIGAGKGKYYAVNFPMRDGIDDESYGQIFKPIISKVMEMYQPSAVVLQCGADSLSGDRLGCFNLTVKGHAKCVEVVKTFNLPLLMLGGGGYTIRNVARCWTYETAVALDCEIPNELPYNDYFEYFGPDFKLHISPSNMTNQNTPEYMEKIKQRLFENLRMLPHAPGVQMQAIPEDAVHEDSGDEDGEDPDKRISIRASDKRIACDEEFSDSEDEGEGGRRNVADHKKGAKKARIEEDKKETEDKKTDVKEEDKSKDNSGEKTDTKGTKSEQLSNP
Chain of Signal transducer and activator of transcription 3 (Homo sapiens) (P40763 whole entry): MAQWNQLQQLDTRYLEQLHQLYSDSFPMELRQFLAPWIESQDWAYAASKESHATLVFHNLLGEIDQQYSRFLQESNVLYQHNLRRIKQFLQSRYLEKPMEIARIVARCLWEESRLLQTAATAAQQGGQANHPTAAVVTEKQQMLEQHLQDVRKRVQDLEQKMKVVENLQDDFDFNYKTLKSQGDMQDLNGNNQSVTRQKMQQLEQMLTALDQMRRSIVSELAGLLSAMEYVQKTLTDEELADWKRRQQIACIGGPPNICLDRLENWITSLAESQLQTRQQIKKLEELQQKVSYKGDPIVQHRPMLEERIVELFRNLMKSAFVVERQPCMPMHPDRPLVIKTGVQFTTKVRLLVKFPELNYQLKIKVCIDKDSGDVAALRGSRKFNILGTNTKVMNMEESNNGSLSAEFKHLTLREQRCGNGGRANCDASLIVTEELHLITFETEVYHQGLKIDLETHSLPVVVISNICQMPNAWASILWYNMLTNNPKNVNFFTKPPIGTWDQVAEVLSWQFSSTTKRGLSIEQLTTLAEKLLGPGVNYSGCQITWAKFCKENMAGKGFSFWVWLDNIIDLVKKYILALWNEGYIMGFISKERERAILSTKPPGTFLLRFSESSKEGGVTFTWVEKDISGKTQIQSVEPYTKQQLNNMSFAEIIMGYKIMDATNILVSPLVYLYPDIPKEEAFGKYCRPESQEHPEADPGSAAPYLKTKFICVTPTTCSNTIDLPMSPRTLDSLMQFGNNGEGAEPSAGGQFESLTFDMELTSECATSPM
Chain of Histone deacetylase 3 (O15379 whole entry): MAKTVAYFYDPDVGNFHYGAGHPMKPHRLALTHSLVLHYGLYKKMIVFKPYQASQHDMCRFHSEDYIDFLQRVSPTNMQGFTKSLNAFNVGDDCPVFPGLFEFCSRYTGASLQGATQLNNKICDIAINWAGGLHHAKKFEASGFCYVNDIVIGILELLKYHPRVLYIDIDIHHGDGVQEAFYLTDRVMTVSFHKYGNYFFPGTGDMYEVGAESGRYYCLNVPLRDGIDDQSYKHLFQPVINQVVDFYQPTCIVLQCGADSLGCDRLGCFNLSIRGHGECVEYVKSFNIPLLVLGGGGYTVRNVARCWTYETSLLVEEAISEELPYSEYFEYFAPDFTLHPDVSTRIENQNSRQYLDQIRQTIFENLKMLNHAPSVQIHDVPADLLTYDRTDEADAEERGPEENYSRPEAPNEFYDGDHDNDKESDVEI

With `Cn1c(SCCCCCC(=O)NO)nnc1-c1ccncc1`, the inhibition of growth at 10 µM in the assay on A498 [1] was found to be 99.8%. Also, the inhibition result (at Histone deacetylase 2 [2]; at Focal adhesion kinase 1 [3]; on Focal adhesion kinase 1 [4]; in assay [7]; on Histone deacetylase 2 [8]) was “Active” in each case. In the assay with KG-1, this compound returned an inhibition in vitro at 10 µM of 84.2%. The compound also had an Activity with A498 [5] of 50%. Further, the pIC50 against Focal adhesion kinase 1 [6] was 7.90; on Histone deacetylase 3, 5.47; in [10] it was 4.86; in the assay with A498 [11], 6.02. In addition, the result in the assay on CAKI-1 and in the assay on A498 [13] was Active. For the same compound, the entries for the “fold change (FC)” value with A498 [9] and with A498 [12] were 11 and 6, respectively.
